Laboratory results from ChEMBL document CHEMBL1136627, “Discovery of novel neuronal voltage-dependent calcium channel blockers based on emopamil left hand as a bioactive template” (Bioorg Med Chem Lett, 2003).

Tests used:
[1] = Neuronal voltage-dependent calcium channel (VDCC) inhibitory activity determined in rat cortical synaptosomes; assay type: subcellular, Brain
In short: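 Rat cortical synaptosomes depolarized with KCl; rise in intracellular Ca2+ measured fluorimetrically with Fura2; IC50 (µM) for inhibition of the KCl-elicited [Ca2+]i elevation; racemic test compounds.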

Mus musculus = experiment: Anti seizure activity was evaluated in the audiogenic seizure model using DBA/2 mice at 10 mg/kg (iv); assay type: functional
In short: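 DBA/2 mice given test compound iv at 10 mg/kg; 5 min later each mouse placed singly under a perspex dome and exposed to sound (100 dB, 11 kHz) continued for 60 s; scored for sound-induced tonic convulsion.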

SMILES | IC50 [1] | Protection (Mus musculus)
CC(C)C(C#N)(CCCN1CCN(CCCc2ccccc2)CC1)c1ccccc1 (stereo unspecified) | 4.5 µM | 
CC(C)C(C#N)(CCCN1CCN(CCOc2cccnc2)CC1)c1ccccc1 (stereo unspecified) | > 16 µM | 
CC(C)C(C#N)(CCCN1CCN(CCOc2ccccc2C#N)CC1)c1ccccc1 (stereo unspecified) | 16 µM | 
CC(C)C(C#N)(CCCN1CCN(c2ccccc2)CC1)c1ccccc1 (stereo unspecified) | > 16 µM | 
CC(C)C(C#N)(CCCN1CCN(CCO)CC1)c1ccccc1 (stereo unspecified) | > 16 µM | 
CC(C)C(C#N)(CCCN1CCN(Cc2ccccc2)CC1)c1ccccc1 (stereo unspecified) | 12 µM | 
CC(C)C(C#N)(CCCN1CCNCC1)c1ccccc1 (stereo unspecified) | > 16 µM | 
CC(C)C(C#N)(CCCN1CCN(CCOc2ccccn2)CC1)c1ccccc1 (stereo unspecified) | > 16 µM | 
CC(C)C(C#N)(CCCN1CCN(CCOc2ccc([N+](=O)[O-])cc2)CC1)c1ccccc1 (stereo unspecified) | 7.5 µM | 
C#CCCCCN1CCN(CCCC(C#N)(c2ccccc2)C(C)C)CC1 (stereo unspecified) | > 16 µM | 
CC(C)C(C#N)(CCCN1CCN(CCOc2ccc(N(C)C)cc2)CC1)c1ccccc1 (stereo unspecified) | > 16 µM | 
CC(C)C(C#N)(CCCN1CCN(CCOc2ccc(C#N)cc2)CC1)c1ccccc1 (stereo unspecified) | 13 µM | 
CC(C)C(C#N)(CCCN1CCN(CCc2ccccc2)CC1)c1ccccc1 (stereo unspecified) | 7.7 µM | 
CC(C)C(C#N)(CCCN1CCN(CCOc2cccc(F)c2)CC1)c1ccccc1 (stereo unspecified) | 6.2 µM | 
CC(C)C(C#N)(CCCN1CCN(CCOc2cccc3ccccc23)CC1)c1ccccc1 (stereo unspecified) | 2.5 µM | 

Now from value to molecule, other results behind:

IC50 [1] | SMILES | Protection (Mus musculus)
5.9 µM | CC(C)C(C#N)(CCCN1CCN(CCOc2ccc(F)cc2)CC1)c1ccccc1 (stereo unspecified) | 100%
13 µM | CC(C)C(C#N)(CCCN1CCN(CCOc2ccc(N)cc2)CC1)c1ccccc1 (stereo unspecified) | 
> 16 µM | CC(C)C(C#N)(CCCN1CCN(C)CC1)c1ccccc1 (stereo unspecified) | 
> 16 µM | CC(C)C(C#N)(CCCN1CCN(CCOc2ccncc2)CC1)c1ccccc1 (stereo unspecified) | 
7.7 µM | CC(C)C(C#N)(CCCN1CCN(CCOc2cccc(C#N)c2)CC1)c1ccccc1 (stereo unspecified) | 
5.2 µM | CC(C)C(C#N)(CCCN1CCN(CCOc2ccc(F)c(F)c2)CC1)c1ccccc1 (stereo unspecified) | 
9.3 µM | CC(C)C(C#N)(CCCN1CCN(CCOc2ccccc2F)CC1)c1ccccc1 (stereo unspecified) | 
3.4 µM | CC(C)C(C#N)(CCCN1CCN(CCOc2ccc(Cl)cc2)CC1)c1ccccc1 (stereo unspecified) | 
9.6 µM | COc1ccc(OCCN2CCN(CCCC(C#N)(c3ccccc3)C(C)C)CC2)cc1 (stereo unspecified) | 
28 µM | CC(C)C(C#N)(CCCN(C)CCc1ccccc1)c1ccccc1 (stereo unspecified) [EMOPAMIL] | 
